Measurements from ChEMBL document CHEMBL4138318, “Discovery of 5-Cyano-6-phenylpyrimidin Derivatives Containing an Acylurea Moiety as Orally Bioavailable Reversal Agents against P-Glycoprotein-Mediated Mutidrug Resistance” (J Med Chem, 2018).

Experiments:
[1] = biological target: ATP-dependent translocase ABCB1 (Homo sapiens, UniProt P08183); test: Inhibition of ABCB1 in human SW620/AD300 cells assessed as potentiation of paclitaxel-induced cytotoxicity by measuring fold reduction in paclitaxel IC50 at 2 uM after 72 hrs by MTT assay relative to paclitaxel alone; type: cell-based
Procedure, shortened: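 SW620/AD300 cells (~5×10^3/well) treated with graded paclitaxel with or without modulator (2 µM, or 0.5-2 µM in dose series; 0.1% DMSO solvent control) for 72 h; MTT (5 mg/mL stock) added 4 h, absorbance 490 nm. IC50 as mean ± SD of three independent runs; reversal fold = paclitaxel IC50 without/with modulator.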

[2] = Cytotoxicity against human SW620 cells assessed as survival at 2 uM after 72 hrs by MTT assay relative to control; type: cell-based, SW-620; details: read-out: Survival
[3] = Cytotoxicity against human SW620/AD300 cells assessed as survival at 2 uM after 72 hrs by MTT assay relative to control; type: cell-based; details: read-out: Survival

Sequence of ATP-dependent translocase ABCB1 (P08183 whole entry): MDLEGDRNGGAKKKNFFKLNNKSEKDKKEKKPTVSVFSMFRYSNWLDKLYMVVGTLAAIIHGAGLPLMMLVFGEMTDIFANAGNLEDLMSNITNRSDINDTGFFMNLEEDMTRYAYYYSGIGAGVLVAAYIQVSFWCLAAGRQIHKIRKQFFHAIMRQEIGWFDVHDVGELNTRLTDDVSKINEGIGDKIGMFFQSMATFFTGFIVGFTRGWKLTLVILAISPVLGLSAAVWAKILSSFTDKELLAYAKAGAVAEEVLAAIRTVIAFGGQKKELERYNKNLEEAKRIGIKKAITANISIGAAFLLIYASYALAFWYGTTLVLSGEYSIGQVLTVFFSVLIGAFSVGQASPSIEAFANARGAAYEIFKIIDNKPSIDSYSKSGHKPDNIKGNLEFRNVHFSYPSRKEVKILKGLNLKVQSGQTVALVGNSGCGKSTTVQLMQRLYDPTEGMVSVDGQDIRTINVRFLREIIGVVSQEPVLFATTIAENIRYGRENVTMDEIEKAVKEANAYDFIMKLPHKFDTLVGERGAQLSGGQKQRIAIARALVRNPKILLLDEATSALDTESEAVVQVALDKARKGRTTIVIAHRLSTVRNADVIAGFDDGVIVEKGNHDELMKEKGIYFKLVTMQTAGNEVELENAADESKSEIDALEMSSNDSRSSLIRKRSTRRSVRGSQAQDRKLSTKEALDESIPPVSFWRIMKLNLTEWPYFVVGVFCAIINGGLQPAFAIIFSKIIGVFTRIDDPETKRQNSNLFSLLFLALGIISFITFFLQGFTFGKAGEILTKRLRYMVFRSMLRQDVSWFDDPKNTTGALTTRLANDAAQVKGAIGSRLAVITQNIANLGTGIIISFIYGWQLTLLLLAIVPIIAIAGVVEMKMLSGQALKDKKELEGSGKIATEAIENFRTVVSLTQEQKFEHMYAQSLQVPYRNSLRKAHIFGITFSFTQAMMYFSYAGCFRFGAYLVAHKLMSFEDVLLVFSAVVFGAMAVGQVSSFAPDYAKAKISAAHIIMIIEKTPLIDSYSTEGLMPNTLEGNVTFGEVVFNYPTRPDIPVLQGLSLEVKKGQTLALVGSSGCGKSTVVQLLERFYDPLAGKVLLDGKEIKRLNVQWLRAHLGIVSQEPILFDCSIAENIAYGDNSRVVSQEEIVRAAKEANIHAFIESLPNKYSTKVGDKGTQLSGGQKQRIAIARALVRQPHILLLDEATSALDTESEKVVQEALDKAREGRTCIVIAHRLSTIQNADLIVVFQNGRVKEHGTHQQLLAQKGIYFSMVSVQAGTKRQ

| Compound | fold change (FC) [1] | viability at 72 h, 2 µM [2] [%] | viability at 72 h, 2 µM [3] [%] |
| --- | --- | --- | --- |
| Cc1ccc(Nc2nc(SCc3cn(CC(=O)NC(=O)Nc4ccccn4)nn3)nc(-c3ccc(Br)cc3)c2C#N)cc1 | 1.41 | > 90 | > 90 |
| COc1ccc(Nc2nc(SCC(=O)NC(=O)Nc3ccccn3)nc(-c3ccc(C(C)C)cc3)c2C#N)cc1 | 2.17 | > 90 | > 90 |
| COc1ccccc1Nc1nc(SCC(=O)NC(=O)Nc2ccccn2)nc(-c2ccc(F)c(F)c2)c1C#N | 13.42 | > 90 | > 90 |
| N#Cc1c(Nc2cccc(C(F)(F)F)c2)nc(SCC(=O)NC(=O)Nc2ccccn2)nc1-c1ccc(Cl)cc1 | 2.86 | > 90 | > 90 |
| COc1cc(-c2nc(SCc3ccccc3)nc(Nc3ccc(Cl)cc3)c2C#N)cc(OC)c1OC | 1.24 | > 90 | > 90 |
| N#Cc1c(Nc2cccc(C(F)(F)F)c2)nc(SCC(=O)NC(=O)Nc2ccccn2)nc1-c1ccc(F)c(F)c1 | 3.11 | > 90 | > 90 |
| Cc1ccc(Nc2nc(SCc3cn(Cc4ccccc4Cl)nn3)nc(-c3ccc(Br)cc3)c2C#N)cc1 | 3.39 | – | – |
| COc1cc(-c2nc(SCc3cn(CC(=O)NC(=O)Nc4ccccn4)nn3)nc(Nc3ccc(C(C)C)cc3)c2C#N)cc(OC)c1OC | 13.16 | > 90 | > 90 |
| Cc1ccc(Nc2nc(SCc3cn(CC(=O)NC(=O)Nc4ccccn4)nn3)nc(-c3ccc(C(C)C)cc3)c2C#N)cc1 | 6.86 | > 90 | > 90 |
| COc1cc(-c2nc(SCc3cn(CC(=O)NC(=O)Nc4ccccn4)nn3)nc(Nc3ccc(C)cc3)c2C#N)cc(OC)c1OC | 6.23 | > 90 | > 90 |
| COc1ccc(Nc2nc(SCc3cn(CC(=O)NC(=O)Nc4ccccn4)nn3)nc(-c3ccc(C)cc3)c2C#N)cc1 | 1.18 | > 90 | > 90 |
| Cc1ccc(Nc2nc(SCc3cn(CC(=O)NC(=O)Nc4ccccn4)nn3)nc(-c3ccc(C)cc3)c2C#N)cc1 | 17.37 | > 90 | > 90 |
| CC(C)c1ccc(-c2nc(SCc3cn(CC(=O)NC(=O)Nc4ccccn4)nn3)nc(Nc3ccccc3F)c2C#N)cc1 | 2.74 | > 90 | > 90 |
| COc1ccccc1Nc1nc(SCc2cn(CC(=O)NC(=O)Nc3ccccn3)nn2)nc(-c2ccc(C(C)C)cc2)c1C#N | 10.18 | > 90 | > 90 |
| COc1cc(-c2nc(SCC(=O)NC(=O)Nc3ccccc3)nc(Nc3ccc(F)cc3)c2C#N)cc(OC)c1OC | 25.37 | > 90 | > 90 |
| CC(C)c1ccc(-c2nc(SCC(=O)NC(=O)Nc3ccccn3)nc(Nc3cccc(C(F)(F)F)c3)c2C#N)cc1 | 37.04 | > 90 | > 90 |
| COc1cc(-c2nc(SCc3cn(CC(=O)NC(=O)Nc4ccccn4)nn3)nc(Nc3cccc(C(F)(F)F)c3)c2C#N)cc(OC)c1OC | 1.35 | > 90 | > 90 |
| Cc1ccc(Nc2nc(SCC(=O)NC(=O)Nc3ccccn3)nc(-c3ccccc3)c2C#N)cc1 | 1.67 | > 90 | > 90 |
| COc1cc(-c2nc(SCc3cn(CC(=O)NC(=O)Nc4ccccn4)nn3)nc(Nc3ccc(Cl)cc3)c2C#N)cc(OC)c1OC | 1.71 | > 90 | > 90 |
| CC(C)c1ccc(-c2nc(SCc3cn(CC(=O)NC(=O)Nc4ccccn4)nn3)nc(Nc3ccccc3Cl)c2C#N)cc1 | 4.75 | > 90 | > 90 |
| COc1cc(-c2nc(SCC(=O)NC(=O)Nc3ccccn3)nc(Nc3cccc([N+](=O)[O-])c3)c2C#N)cc(OC)c1OC | 82.08 | > 90 | > 90 |
| Cc1ccc(-c2nc(SCc3cn(CC(=O)NC(=O)Nc4ccccn4)nn3)nc(Nc3cccc(C(F)(F)F)c3)c2C#N)cc1 | 1.88 | > 90 | > 90 |
| COc1cc(-c2nc(SCc3cn(CC(=O)NC(=O)Nc4ccccn4)nn3)nc(Nc3cccc(Cl)c3)c2C#N)cc(OC)c1OC | 1.37 | > 90 | > 90 |
| COc1cc(-c2nc(SCc3cn(Cc4ccccc4Cl)nn3)nc(Nc3ccc(C)cc3)c2C#N)cc(OC)c1OC | 27.54 | – | – |
| Cc1ccc(Nc2nc(SCc3cn(Cc4ccccc4Cl)nn3)nc(-c3ccc(C)cc3)c2C#N)cc1 | 21.69 | – | – |
